Experimental data taken from ChEMBL document CHEMBL1146457, “Tetrahydrofuran lignans from Nectandra megapotamica with trypanocidal activity” (J Nat Prod, 2004).

Columns and labels:
Trypanosoma cruzi [1] = experiment: Trypanocidal activity against Trypanosoma cruzi Y trypomastigotes infected in mouse macrophage at 8 uM; assay type: functional
Method in brief: (§1)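 Trypomastigotes were harvested from mouse macrophage cultures, about 2 × 10^6 parasites/mL, in RPMI 1640 in 96-well plates. Compounds were dissolved in DMSO and diluted in blood to final 2.0, 8.0 and 32.0 µM, with 1% DMSO. Plates were incubated at 4 °C, and percent lysis was read by MTT colorimetry, in triplicate. Negative control: infected blood plus DMSO.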

Trypanosoma cruzi [2] = experiment: Antitrypanosomal activity against Trypanosoma cruzi Y trypomastigotes infected in mouse macrophage; assay type: functional, organism-based; method in brief: as §1
Trypanosoma cruzi [3] = experiment: Trypanocidal activity against Trypanosoma cruzi Y trypomastigotes infected in mouse macrophage at 2 uM; assay type: functional; method in brief: as §1
Trypanosoma cruzi [4] = experiment: Trypanocidal activity against Trypanosoma cruzi Y trypomastigotes infected in mouse macrophage at 32 uM; assay type: functional; method in brief: as §1
Trypanosoma cruzi [5] = experiment: Trypanocidal activity against Trypanosoma cruzi Y trypomastigotes infected in mouse macrophage at 250 ug/ml; assay type: functional, organism-based
Method in brief: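 Positive-control wells had gentian violet at 250 µg/mL against trypomastigotes from mouse macrophage cultures, about 2 × 10^6 parasites/mL, in RPMI 1640 in blood. Incubation was at 4 °C, and percent lysis was measured by MTT colorimetric method, in triplicate.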

## COc1cc([C@H]2O[C@@H](c3ccc(OC)c(OC)c3)[C@@H](C)[C@@H]2C)ccc1O [ARISTOLIGNIN]
Trypanosoma cruzi [1]
  Activity: 46.8%
Trypanosoma cruzi [2]
  IC50: 34.8 µM
Trypanosoma cruzi [3]
  Activity: 34.2%
Trypanosoma cruzi [4]
  Activity: 47.6%

## COc1ccc([C@@H]2O[C@H](c3ccc4c(c3)OCO4)[C@@H](C)[C@@H]2C)cc1OC [CALOPIPTIN]
Trypanosoma cruzi [1]
  Activity: 49.2%
Trypanosoma cruzi [2]
  IC50: 12.6 µM
Trypanosoma cruzi [3]
  Activity: 21.4%
Trypanosoma cruzi [4]
  Activity: 60.3%

## COc1ccc([C@H]2O[C@@H](c3ccc(OC)c(OC)c3)[C@H](C)[C@@H]2C)cc1OC [GALGRAVIN]
Trypanosoma cruzi [1]
  Activity: 56.3%
Trypanosoma cruzi [2]
  IC50: 4.4 µM
Trypanosoma cruzi [3]
  Activity: 44%
Trypanosoma cruzi [4]
  Activity: 59.9%

## COc1ccc([C@H]2O[C@H](c3ccc(OC)c(OC)c3)[C@@H](C)[C@H]2C)cc1OC [GANSCHISANDRINE]
Trypanosoma cruzi [1]
  Activity: 49.2%
Trypanosoma cruzi [2]
  IC50: 12.2 µM
Trypanosoma cruzi [3]
  Activity: 36.5%
Trypanosoma cruzi [4]
  Activity: 55.6%

## CN(C)c1ccc(C(=C2C=CC(=[N+](C)C)C=C2)c2ccc(N(C)C)cc2)cc1 [GENTIAN VIOLET]
Trypanosoma cruzi [5]
  IC50: 76 µM

## COc1ccc([C@@H]2O[C@H](c3ccc4c(c3)OCO4)[C@@H](C)[C@H]2C)cc1OC [MACHILIN G]
Trypanosoma cruzi [1]
  Activity: 53.6%
Trypanosoma cruzi [2]
  IC50: 2.2 µM
Trypanosoma cruzi [3]
  Activity: 54.8%
Trypanosoma cruzi [4]
  Activity: 94%

## COc1cc([C@H]2O[C@@H](c3ccc(OC)c(OC)c3)[C@H](C)[C@@H]2C)ccc1O [NECTANDRIN A]
Trypanosoma cruzi [1]
  Activity: 13.5%
Trypanosoma cruzi [2]
  IC50: 17400 µM
Trypanosoma cruzi [3]
  Activity: 10.2%
Trypanosoma cruzi [4]
  Activity: 18%

## COc1cc([C@H]2O[C@@H](c3ccc(O)c(OC)c3)[C@H](C)[C@@H]2C)ccc1O [NECTANDRIN B]
Trypanosoma cruzi [1]
  Activity: 25%
Trypanosoma cruzi [2]
  IC50: 47.3 µM
Trypanosoma cruzi [3]
  Activity: 23%
Trypanosoma cruzi [4]
  Activity: 48%
